Measured values as given in article PMC13170702 (Nuclear medicine and biology, 2025).

What was measured:
[1] = i.v., low molar activity tracer, PET-CT; cited from earlier work
[2] = HPLC stability determination of final drug product; assay type: physicochemical; conditions: ambient temperature, shielded container
In short: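 Final product was formulated at 44–463 MBq/mL in USP ethanol (1 mL)/0.5 mg ascorbic acid in 0.9 % sodium chloride, sterile filtered and sealed in a glass vial. It was held at ambient temperature in a shielded container and checked by HPLC after end-of-synthesis. Release QC covered HPLC radiochemical purity (≥90 %), pH 4.5–7.5, endotoxin, GC residual solvents, sterility and filter integrity.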

For COC(=O)[C@@H](N)CC(=O)Nc1ccc2c(c1)Cc1cc([18F])ccc1-2 [[^18F]RP-115, methyl N^4-(7-[^18F]fluoro-9H-fluoren-2-yl)asparaginate], which “CNS activity uptake (SUV)” value [1] is on record?
Its value is > 1.

What about the “expiration time after end-of-synthesis (EOS)” value [2] of the same compound?
The value was 4 h.
